Bioassay records deposited in PubChem BioAssay by several laboratories.
This is a sample that favours compounds with a hit; in the whole collection about 3% have one here.
MEKK2 WT-MEK5: raises or lowers MEK5 binding to wildtype human MEKK2 PB1 domain; Q9Y2U5; AID 1531; bead flow cytometry, Alexa488-MEK5 binding to MEKK2 WT; actives lie on both sides; binding response (% of control), % at 10 µM; actives 1.1% (n = 290,000); in the data active means binding response below about 67% or above about 130%
MEKK3 PB1 HTS: MEKK3-MEK5 PB1 interaction, increase or decrease; Q99759; bead-based flow cytometry, Alexa488-MEK5 binding to MEKK3; actives lie on both sides; 0 = blocked by unlabeled MEK5, 100 = vehicle; binding response (% of control), % at 10 µM; actives 1.4% (n = 290,000); AID 1529;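 active means binding response more than 3 SD above or below the average of its plate-row segment, actives on both sides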;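 further: Alexa488 bead fluorescence after subtracting the streptavidin-only scavenger bead signal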
Target sequence (Q99759 whole entry, looked up): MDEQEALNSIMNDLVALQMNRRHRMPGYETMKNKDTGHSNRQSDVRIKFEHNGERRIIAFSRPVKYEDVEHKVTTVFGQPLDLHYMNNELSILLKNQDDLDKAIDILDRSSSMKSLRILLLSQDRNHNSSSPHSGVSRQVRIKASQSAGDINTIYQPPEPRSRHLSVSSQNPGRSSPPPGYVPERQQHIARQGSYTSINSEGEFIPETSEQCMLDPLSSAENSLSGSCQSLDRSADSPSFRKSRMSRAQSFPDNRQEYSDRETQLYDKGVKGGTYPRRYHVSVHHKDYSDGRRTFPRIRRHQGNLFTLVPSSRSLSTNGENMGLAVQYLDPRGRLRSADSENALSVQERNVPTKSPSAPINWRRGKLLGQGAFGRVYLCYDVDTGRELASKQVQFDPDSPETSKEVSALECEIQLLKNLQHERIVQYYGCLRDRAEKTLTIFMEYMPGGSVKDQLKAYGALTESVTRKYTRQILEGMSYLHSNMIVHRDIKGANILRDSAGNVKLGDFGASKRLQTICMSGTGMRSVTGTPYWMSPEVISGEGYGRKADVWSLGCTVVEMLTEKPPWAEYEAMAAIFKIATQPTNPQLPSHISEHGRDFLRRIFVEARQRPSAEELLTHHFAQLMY
UCH37 DUB inh: human UCH37 deubiquitinating enzyme inhibition. Q9Y5K5. AID 588478. purified proteasome/UCH37, Ub-AMC cleavage fluorescence. actives 0.33% (n = 330,000). inhibition, % (no concentration beside the values);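 active means mean inhibition over replicate wells above about 20%, limit read from the data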;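 further: 0% = compound-free wells with enzyme and 100% = wells lacking proteasome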
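Material: Human UCH37 enzyme supplied as purified proteasome complex | Schedule: 30 min compound-proteasome preincubation then 25 min substrate reaction, room temperature | Detection: AMC fluorescence from Ub-AMC cleavage, excitation 355 nm, emission 460 nm | Benchmarks: Wells without proteasome as full block, compound-free enzyme plus substrate as uninhibited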
Apaf-1 inh: inhibitors of human Apaf-1 apoptosome; O14727; reconstituted apoptosome caspase-3 activity, DEVD-Rh110 fluorescence; inhibition, % at 20 µM; actives 0.71% (n = 330,000); AID 489030; active means inhibition of at least 40% at 20 µM;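 further: plate controls were DMSO wells for no effect and DEVD-CHO caspase inhibitor wells for full effect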
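Material: cell-free apoptosome with Apaf-1, procaspase-3 and caspase-9; Buffer or medium: Hepes pH 7.5 with detergent and BSA; Reagent: cytochrome c trigger plus (Z-DEVD)2-Rh110 caspase-3 substrate; Times: compound with Apaf-1, dATP, procaspase-3 30 min, then 50 min reaction, room temperature; Technique: Rh110 fluorescence intensity.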
UBC13 inh: inhibitors of human UBC13 polyubiquitin chain formation | P61088 | TR-FRET | inhibition, % at 20 µM | actives 0.47% (n = 330,000); in the data active means inhibition above about 45%, passing the limit was not always enough
MEKK2mut PB1 HTS: signal of MEK5 binding to mutant human MEKK2 PB1 domain | bead flow cytometry, Alexa488-MEK5 binding to MEKK2 mutant | percent response, % at 10 µM | actives 0.35% (n = 290,000) | AID 1530; in the data active means percent response above about 24%, passing the limit was not always enough
MEKK2wt confirm: raises or lowers MEK5 binding to wildtype human MEKK2, retest; shares compounds with MEKK3 PB1 HTS; bead flow cytometry, Alexa488-MEK5 binding to MEKK2 WT; actives lie on both sides; binding response (% of control), % at 10 µM; actives 2.4% (n = 5,900); in the data active means binding response below about 16% or above about 210%; inactive means in between
MEKK2mut confirm: signal of MEK5 binding to mutant human MEKK2, retest. shares compounds with MEKK3 PB1 HTS. bead flow cytometry, Alexa488-MEK5 binding to MEKK2 mutant. percent response, % at 10 µM. actives 2% (n = 5,900); in the data active means percent response mostly above about 71%, no sharp cut-off; inactive means mostly below about 38%;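 further: higher means compound restores mutant binding toward wildtype level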
MEKK3-MEK5 inh: MEKK3-MEK5 PB1 inhibition, single concentration confirmation; binding response (% of control), % at 10 µM; shares compounds with MEKK3 PB1 HTS; bead flow cytometry, Alexa488-MEK5 binding to MEKK3; hits give low values; actives 1.8% (n = 5,900);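 active means binding response below 72% of control, or above a set upper limit, though filed actives all read lower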;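 further: 100% = DMSO only wells and 0% = binding blocked by excess unlabeled MEK5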
An asterisk follows results filed as active; i = inactive; / = no result shown; [ ] = dose if it differs, or a comment.

SMILES	MEKK2 WT-MEK5	MEKK3 PB1 HTS	UCH37 DUB inh	Apaf-1 inh	UBC13 inh	MEKK2mut PB1 HTS	MEKK2wt confirm	MEKK2mut confirm	MEKK3-MEK5 inh
CCc1ccc(C(=O)COC(=O)c2cccnc2Cl)cc1	74	72*[inhibitor]	1	6	9	-16	100	-3	103
FC(F)(F)c1cc(-c2ccco2)nc(NCc2cccs2)n1	106	122*	-7	11	-11	5	93	-2	94
Cc1ccc(S(=O)(=O)NCc2ccc(C(=O)NCCCN3CCC(Cc4ccccc4)CC3)cc2)cc1	161*	106	3	15	37	40	173	29	105
O=C(COc1ccc(S(=O)(=O)N2CCCC2)cc1[N+](=O)[O-])N1CCCC1	/	/	4	-1	3	/	/	/	/
O=S(=O)(c1cccc2cnccc12)N1CCNCC1	/	/	0	-5	-2	/	/	/	/
CC(C)N(C(=O)Cn1cc(SCC(=O)NCc2ccco2)c2ccccc21)C(C)C	99	97	4	-8	3	-11	/	/	/
CCC(=O)NC(c1ccco1)c1cc(Cl)c2ccccc2c1O (stereo not given)	/	/	-2	5	35	/	/	/	/
Cc1onc(-c2c(Cl)cccc2Cl)c1C(=O)N1CCCCC1	95	96	2	6	0	-4	/	/	/
CCOc1ncccc1C(=O)N=C1SCCN1C(=O)c1cccnc1OCC	140	158*	1	-6	5	7	103	0	108
CC(C)Cn1c(CN2CCN(C)C(CCO)C2)nc2ccccc21 (stereo not given)	109	105	4	-3	5	9	/	/	/
COc1ccc(C=NNC(=O)CCn2cnc(-c3ccccc3)c2-c2ccccc2)cc1	/	/	3	/	/	/	/	/	/
CCOC(=O)/C(N=Nc1c(C)n(C)n(-c2ccccc2)c1=O)=C(/O)c1ccccc1	82	77	-1	1	-6	-20	/	/	/
O=C(N/N=C/c1cc2ccccc2nc1Cl)[C@H]1C[C@@H]1c1ccccc1	108	168*	/	25	-13	1	100	-4	103
COc1cc(C2C(C#N)=C(N)Oc3cc(N)ccc32)cc(OC)c1OC (stereo not given)	103	100	-3	0	2	3	/	/	/
O=C(CC1SC(=NS(=O)(=O)c2ccccc2)N(c2ccccc2)C1=O)Nc1ccc(F)cc1 (stereo not given)	/	/	1	/	/	/	/	/	/
CS(=O)(=O)N(CC(=O)Nc1ccccc1C(=O)N1CCOCC1)c1ccc(Cl)cc1	43*[inhibitor]	44*[inhibitor]	3	-9	-14	-9	99	1	100
O=C(CSc1ccc(-c2ccco2)nn1)c1cccc([N+](=O)[O-])c1	100	100	/	19	-2	-1	/	/	/
CCC1C(=O)N=C(SCC(=O)Nc2ccc(S(N)(=O)=O)cc2)NC1=O (stereo not given)	122	138*	5	13	7	1	100	-3	98
COc1ccc(N(CC(=O)NC2CCCC2)C(=O)Cn2nnc(-c3ccc(OC)c(OC)c3)n2)c(OC)c1	103	103	-2	16	3	0	/	/	/
O=[N+]([O-])c1ccc(CN2CCN(c3ccccc3)CC2)o1	128	122*	8	-6	-9	16	103	4	104
COc1cccc(NC(=O)CN2C(=O)c3cccnc3Oc3ccc(Cl)cc32)c1	98	101	-3	8	2	0	/	/	/
O=C(NNC(=S)NCc1ccco1)c1cccs1	95	99	4	0	-2	6	/	/	/
Cc1ccc(C)n1-c1ccc(C(=O)NCc2ccncc2)cc1	65	50*[inhibitor]	1	7	-6	-15	103	0	103
CCOc1c2ccc(C(=O)NCc3cc(C(F)(F)F)cc(C(F)(F)F)c3)cc2nn1C	96	91	-49	13	16	-3	/	/	/
O=C(CSc1ccc2ccccc2c1)NC1CCCc2ccccc21 (stereo not given)	107	130*	5	17	-1	1	100	1	102
SMILES	MEKK2 WT-MEK5	MEKK3 PB1 HTS	UCH37 DUB inh	Apaf-1 inh	UBC13 inh	MEKK2mut PB1 HTS	MEKK2wt confirm	MEKK2mut confirm	MEKK3-MEK5 inh
COc1cc(CNCCc2ccccc2)cc(Cl)c1OCc1ccccc1	192*	101	3	-3	42	37	202	73*	112
S=c1[nH]nc(-c2ccc(Cl)cc2)n1-c1ccc2c(c1)OCCO2	109	197*	1	1	1	1	1.0*[inhibitor]	-29	2.0*
Cc1ccc(-n2c(C)cc(C(=O)COc3c(CO)cc(F)cc3CO)c2C)cc1C	104	105	2	7	6	1	/	/	/
CCOCCCNC(=O)Cn1cnc2c(cnn2-c2ccc(OC)cc2)c1=O	106	106	/	-6	-7	4	/	/	/
CC(=O)N/C(=C/c1ccc(OS(=O)(=O)c2ccc(C)cc2)cc1)C(=O)NCCO	94	92	3	-1	-1	-1	/	/	/
CCN(CC)C(=S)Nc1ccc(OC)cc1	113	155*	5	6	-9	1	103	2	104
COc1cc(OC)cc(C(=O)NCCOc2ccccc2)c1	103	106	2	1	2	4	/	/	/
COc1ccc(CNC(=S)Nc2ccc3nc(N4CCN(C)CC4)cc(C)c3c2)cc1	152*	117	-6	-6	1	30	118	9	101
Cc1cccc(NC(=O)c2nc[nH]c2C(=O)Nc2ccccc2[N+](=O)[O-])c1	112	103	10	10	2	0	/	/	/
CC1=NNC(=O)C1C(c1ccccc1)C1C(=O)NN=C1C (stereo not given)	113	129*	/	-6	-25	1	97	-6	101
Nc1[nH]n(-c2ccccc2)c(=O)c1N=Nc1ccc2c(c1)OCCO2	80	75*[inhibitor]	6	17	-194	-9	98	-2	103
CCOC(=O)/C(=C/C=C1\Sc2cc(C)c(C)cc2N1CC)C(C)=O	42*[inhibitor]	90	10	/	/	-22	87	-12	91
NS(=O)(=O)c1ccc(NS(=O)(=O)c2ccc(NC(=S)Nc3ccccc3)cc2)cc1	99	4.0*[inhibitor]	4	3	-2	1	101	-6	102
CCOC(=O)c1ccc(NC(=O)NC2CC3CCC(C2)N3C(=S)NC)cc1 (stereo not given)	74	82	6	2	1	-13	/	/	/
Cc1ccc(-c2cn3cccnc3n2)cc1NC(=O)c1cccs1	103	133*	i	-5	23	0	99	-1	99
COc1cccc(C=NNC(=O)c2cnccn2)c1OC	/	/	8	/	/	/	/	/	/
